Measured values from ChEMBL document CHEMBL2021865, “Design, synthesis and structure-activity relationship of N-substituted tropane muscarinic acetylcholine receptor antagonists” (Bioorg Med Chem Lett, 2012).
Active and inactive are the calls of the source. The calls are words filed in the database; no cut-off is given here.

Assays:
[1] = biological target: T1, Muscarinic acetylcholine receptor M3 (Homo sapiens, UniProt P20309); assay: Antagonist activity at human muscarinic acetylcholine M3 receptor expressed in CHO cells assessed as inhibition of Ach-induced calcium mobilization by FLIPR analysis; format: functional, cell-based
Summary of the method: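 Calcium mobilization read by standard FLIPR protocol. IC50 in nM, mean of two or more independent assays.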
Target sequence in this assay (P20309 whole entry): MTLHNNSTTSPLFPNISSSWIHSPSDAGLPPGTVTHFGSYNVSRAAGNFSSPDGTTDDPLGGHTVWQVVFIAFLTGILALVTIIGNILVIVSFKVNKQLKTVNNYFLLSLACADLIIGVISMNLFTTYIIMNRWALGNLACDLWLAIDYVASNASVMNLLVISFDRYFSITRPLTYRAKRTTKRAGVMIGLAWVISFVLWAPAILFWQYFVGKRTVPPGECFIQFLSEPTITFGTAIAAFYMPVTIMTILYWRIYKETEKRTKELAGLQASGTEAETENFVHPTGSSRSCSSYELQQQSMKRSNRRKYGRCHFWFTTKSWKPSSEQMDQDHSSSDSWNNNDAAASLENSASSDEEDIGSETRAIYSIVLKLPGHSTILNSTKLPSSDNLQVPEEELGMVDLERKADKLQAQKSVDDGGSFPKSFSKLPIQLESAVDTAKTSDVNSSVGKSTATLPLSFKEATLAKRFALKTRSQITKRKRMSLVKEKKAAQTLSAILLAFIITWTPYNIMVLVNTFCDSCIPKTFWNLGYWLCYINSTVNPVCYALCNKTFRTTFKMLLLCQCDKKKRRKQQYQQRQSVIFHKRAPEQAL

[2] = biological target: T1, Muscarinic acetylcholine receptor M3; assay: Antagonist potency at human muscarinic acetylcholine M3 receptor expressed in CHO cells assessed as inhibition of Ach-induced calcium mobilization by FLIPR analysis relative to control; format: functional, cell-based; conditions: for Kb: read-out: pA2 (converted)
Summary of the method: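 Human M3 receptor in CHO cells, ACh-stimulated calcium mobilization by FLIPR. pA2 derived from the ratio of the ACh EC50 with and without antagonist. Run only where the IC50 was below 10 nM. Values above 11 could not be determined accurately.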
Target sequence in this assay (P20309 whole entry): as above

[3] = biological target: T1, Muscarinic acetylcholine receptor M3
Target sequence in this assay (P20309 whole entry, looked up): as the sequence (P20309 whole entry) above

[4] = biological target: T2, Muscarinic acetylcholine receptor M1 (Homo sapiens, UniProt P11229); assay: Displacement of [3H]-N-methyl scopolamine from muscarinic acetylcholine M1 receptor expressed in CHO cell membrane; format: cell membranes
T2 sequence (P11229 whole entry): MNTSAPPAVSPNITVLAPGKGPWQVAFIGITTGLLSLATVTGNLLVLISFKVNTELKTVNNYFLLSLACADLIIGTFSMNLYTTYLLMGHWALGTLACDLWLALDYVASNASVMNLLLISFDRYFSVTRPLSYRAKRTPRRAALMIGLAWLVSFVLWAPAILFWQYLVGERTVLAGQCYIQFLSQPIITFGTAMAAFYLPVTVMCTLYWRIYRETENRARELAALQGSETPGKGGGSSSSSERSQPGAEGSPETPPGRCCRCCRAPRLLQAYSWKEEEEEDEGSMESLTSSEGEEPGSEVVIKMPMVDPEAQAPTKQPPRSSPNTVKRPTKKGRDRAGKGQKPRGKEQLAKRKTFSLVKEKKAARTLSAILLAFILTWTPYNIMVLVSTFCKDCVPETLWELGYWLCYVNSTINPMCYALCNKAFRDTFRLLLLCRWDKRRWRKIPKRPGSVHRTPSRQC
Summary of the method: (§1)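 Membranes from CHO cells, SPA-format radioligand binding against 0.5 nM [3H]-N-methyl scopolamine. Values are the mean of three independent assays.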

[5] = biological target: T3, Muscarinic acetylcholine receptor M2 (Homo sapiens, UniProt P08172); assay: Displacement of [3H]-N-methyl scopolamine from muscarinic acetylcholine M2 receptor expressed in CHO cell membrane; format: cell membranes; summary of the method: as §1
T3 sequence (P08172 whole entry): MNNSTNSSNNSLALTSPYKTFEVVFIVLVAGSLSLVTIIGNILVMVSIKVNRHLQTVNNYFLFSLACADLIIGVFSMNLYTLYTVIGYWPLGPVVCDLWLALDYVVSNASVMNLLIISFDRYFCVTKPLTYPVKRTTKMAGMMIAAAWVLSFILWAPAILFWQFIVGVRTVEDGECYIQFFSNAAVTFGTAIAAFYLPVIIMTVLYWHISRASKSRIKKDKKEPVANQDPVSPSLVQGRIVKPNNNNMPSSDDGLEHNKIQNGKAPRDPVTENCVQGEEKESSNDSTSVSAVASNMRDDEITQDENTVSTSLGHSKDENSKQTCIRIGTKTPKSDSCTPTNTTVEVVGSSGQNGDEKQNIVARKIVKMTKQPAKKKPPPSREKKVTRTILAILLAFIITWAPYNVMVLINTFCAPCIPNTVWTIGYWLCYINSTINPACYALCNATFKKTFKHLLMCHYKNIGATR

[6] = biological target: T1, Muscarinic acetylcholine receptor M3; assay: Displacement of [3H]-N-methyl scopolamine from muscarinic acetylcholine M3 receptor expressed in CHO cell membrane; format: cell membranes; summary of the method: as §1
Target sequence in this assay (P20309 whole entry): as the sequence (P20309 whole entry) above

Mus musculus [7] = assay: Antagonist potency at muscarinic acetylcholine M3 receptor in intranasally dosed mouse assessed as inhibition of Mch-induced bronchoconstriction; format: functional
Summary of the method: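 Conscious mice challenged with methacholine to induce bronchoconstriction. ED50 expressed as µg per mouse, n = 1.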

Mus musculus [8] = assay: Bronchoprotective activity in mouse against methacholine-induced bronchoconstriction assessed as time duration of bronchoprotection at 0.05 ug administered intranasally; format: functional
Summary of the method: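 Conscious mice, methacholine-induced bronchoconstriction. Duration of bronchoprotection taken as the time to 50% loss of maximum protection.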

[9] = Plasma clearance in rat at 1 mg/kg, iv; format: ADME, organism-based; set-up: dose 1 mg/kg, route intravenous
Summary of the method: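 Rats dosed iv at 1 mg/kg. Systemic plasma clearance in ml/min/kg.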

Rattus norvegicus = assay: Oral bioavailability in rat at 2 mg/kg; format: ADME, organism-based; conditions: in vivo, BLD = below limit of detection
Summary of the method: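 Rats dosed orally at 2 mg/kg. Percent bioavailability calculated from plasma levels.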

| SMILES | IC50 [1] | Kb [2] | also measured |
| --- | --- | --- | --- |
| CCCCCCCCCCCC[N+]1(C)[C@@H]2CC[C@H]1C[C@H](CC(C#N)(c1ccccc1)c1ccccc1)C2 (mixture of isomers) | 64 nM |  |  |
| C[N@+]1(CCOc2ccccc2)C2CCC1C[C@@H](CC(C#N)(c1ccccc1)c1ccccc1)C2 | < 10 nM | < 0.01 nM |  |
| C[N@+]1(CCCOc2ccccc2)C2CCC1C[C@@H](CC(C#N)(c1ccccc1)c1ccccc1)C2 | < 10 nM | < 0.01 nM |  |
| C=CCCCC[N+]1(C)[C@@H]2CC[C@H]1C[C@@H](CC(C#N)(c1ccccc1)c1ccccc1)C2 (mixture of isomers) | 85.2 nM |  |  |
| C[N+]1(CCO)[C@@H]2CC[C@H]1C[C@@H](CC(C#N)(c1ccccc1)c1ccccc1)C2 (mixture of isomers) | < 10 nM | 0.158 nM |  |
| C[N@+]1(CCCc2ccccc2)C2CCC1C[C@@H](CC(C#N)(c1ccccc1)c1ccccc1)C2 | < 10 nM | < 0.01 nM |  |
| CC[N+]1(C)[C@@H]2CC[C@H]1C[C@@H](CC(C#N)(c1ccccc1)c1ccccc1)C2 (mixture of isomers) | < 10 nM | 0.0501 nM |  |
| C=CCCCC[N@+]1(C)C2CCC1C[C@H](CC(C#N)(c1ccccc1)c1ccccc1)C2 [listing 1 of 2 here] | < 10 nM | < 0.01 nM |  |
| C[N@+]1(CC2CC2)C2CCC1C[C@@H](CC(C#N)(c1ccccc1)c1ccccc1)C2 | < 10 nM | 0.0251 nM |  |
| C=CC[N+]1(C)[C@@H]2CC[C@H]1C[C@@H](CC(C#N)(c1ccccc1)c1ccccc1)C2 (mixture of isomers) | < 10 nM | 1.26 nM |  |
| C=CCCCC[N@+]1(C)C2CCC1C[C@@H](CC(C#N)(c1ccccc1)c1ccccc1)C2 | 32 nM |  |  |
| CCC[N+]1(C)[C@@H]2CC[C@H]1C[C@@H](CC(C#N)(c1ccccc1)c1ccccc1)C2 (mixture of isomers) | < 10 nM | 0.0501 nM |  |
| C[N@+]1(CCOCc2ccccc2)C2CCC1C[C@@H](CC(C#N)(c1ccccc1)c1ccccc1)C2 | < 10 nM | < 0.01 nM |  |
| CCCC[N@+]1(C)C2CCC1C[C@H](CC(C#N)(c1ccccc1)c1ccccc1)C2 | < 10 nM | < 0.01 nM |  |
| C[N+]1(CC2CC2)[C@@H]2CC[C@H]1C[C@@H](CC(C#N)(c1ccccc1)c1ccccc1)C2 (mixture of isomers) | < 10 nM | 0.0501 nM |  |
| C[N+]1(CCC2CCCCC2)[C@@H]2CC[C@H]1C[C@@H](CC(C#N)(c1ccccc1)c1ccccc1)C2 (mixture of isomers) | 109 nM |  |  |
| C[N+]1(CCCC#N)[C@@H]2CC[C@H]1C[C@@H](CC(C#N)(c1ccccc1)c1ccccc1)C2 (mixture of isomers) | < 10 nM | 0.158 nM |  |
| CCCCCCCC[N@+]1(C)C2CCC1C[C@H](CC(C#N)(c1ccccc1)c1ccccc1)C2 | < 10 nM | 0.0794 nM |  |
| C[N@+]1(CCCOCc2ccccc2)C2CCC1C[C@@H](CC(C#N)(c1ccccc1)c1ccccc1)C2 | < 10 nM | 0.0398 nM |  |
| C[N+]1(Cc2ccccc2)[C@@H]2CC[C@H]1C[C@@H](CC(C#N)(c1ccccc1)c1ccccc1)C2 (mixture of isomers) | 318 nM |  |  |
| COCC[N+]1(C)[C@@H]2CC[C@H]1C[C@@H](CC(C#N)(c1ccccc1)c1ccccc1)C2 (mixture of isomers) | < 10 nM | 0.501 nM |  |
| COCCOCC[N+]1(C)[C@@H]2CC[C@H]1C[C@@H](CC(C#N)(c1ccccc1)c1ccccc1)C2 (mixture of isomers) | < 10 nM | 0.631 nM |  |
| C[N+]1(CC2CCCCC2)[C@@H]2CC[C@H]1C[C@@H](CC(C#N)(c1ccccc1)c1ccccc1)C2 (mixture of isomers) | 89.6 nM |  |  |
| CCCCCC[N@+]1(C)C2CCC1C[C@H](CC(C#N)(c1ccccc1)c1ccccc1)C2 | < 10 nM | < 0.01 nM |  |
| C=CCCCC[N@+]1(C)C2CCC1C[C@H](CC(C#N)(c1ccccc1)c1ccccc1)C2 [listing 2 of 2 here] |  |  | pA2 [3]: Active |
| C[N@+]1(CC2CC2)C2CCC1C[C@H](CC(C#N)(c1ccccc1)c1ccccc1)C2 | 26.3 nM |  |  |
| C=CCCCC[N@+]1(C)C2CCC1C[C@H](CC(C#N)(c1ccccc1)c1ccccc1)C2.[Br-] |  |  | pA2 ([2]; cho): > 11; Ki [4]: 0.12 nM; Ki [5]: 0.1 nM; Ki [6]: 0.16 nM; ED50 (Mus musculus [7]): 0.02 µg; Time (Mus musculus [8]): >96 h; clearance [9]: 125 mL/min/kg; F (Rattus norvegicus): BLD |
